≈ marks a conversion by molar mass, not a printed value.
Legend:
[1] = test system: NIH3T3; test: Cytotoxicity against mouse NIH/3T3 cells after 24 hrs by XTT assay; format: cell-based; conditions: NIH3T3, 24 h
In short: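 Mouse NIH3T3 fibroblasts grown in DMEM with fetal calf serum, penicillin/streptomycin, 37 °C, 5% CO2; 20,000 cells/well, treated after 24 h with 0.00316 µM-10 mM compound for 24 h. Viability via XTT (3 h, OD 480 nm, reference 680 nm); % inhibition computed and IC50 fitted by non-linear regression.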

[2] = test system: A549; test: Cytotoxicity against human A549 cells after 24 hrs by XTT assay; format: functional, cell-based; conditions: A549, 24 h
In short: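 A549 cells in RPMI 1640 with 10% fetal calf serum, penicillin/streptomycin, 37 °C, 5% CO2; 20,000 cells/well seeded, after 24 h exposed to compounds at 0.00316 µM-10 mM for 24 h. XTT mitochondrial activity read at 480 nm (reference 680 nm) after 3 h; % inhibition per concentration, IC50 by non-linear regression.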

[3] = test system: Candida albicans; test: Antifungal activity against Candida albicans clinical isolate after 24 hrs by microdilution susceptibility assay; format: functional
In short: (§1)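 Broth microdilution in Mueller Hinton Broth, compounds from DMSO stocks diluted serially; inocula standardized to 10^6 CFU/mL (McFarland 0.5) from overnight MHB cultures. Plates held 37 °C for 24 h; MIC taken as first well without turbidity, aided by 1% tetrazolium violet added for 3 h at 37 °C. Ketoconazole reference.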

[4] = test system: Candida albicans; test: Antifungal activity against Candida albicans ATCC 10231 after 24 hrs by microdilution susceptibility assay; format: functional; conditions: ATCC 10231, 24 h; in short: as §1
[5] = test system: Nakaseomyces glabratus; test: Antifungal activity against Candida glabrata Osmangazi University clinical isolate after 24 hrs by microdilution susceptibility assay; format: functional; in short: as §1
[6] = test system: Cyberlindnera jadinii; test: Antifungal activity against Candida utilis NRRL Y-900 after 24 hrs by microdilution susceptibility assay; format: functional; conditions: Williopsis jadinii, NRRL Y-900, 24 h; in short: as §1
[7] = test system: Pichia kudriavzevii; test: Antifungal activity against Candida krusei NRRL Y-7179 after 24 hrs by microdilution susceptibility assay; format: functional; conditions: NRRL Y-7179, 24 h; in short: as §1
[8] = test system: Candida parapsilosis; test: Antifungal activity against Candida parapsilosis NRRL Y-12696 after 24 hrs by microdilution susceptibility assay; format: functional; conditions: Lodderomyces parapsilosis, NRRL Y-12696, 24 h; in short: as §1
[9] = test system: Candida albicans; test: Antifungal activity against Candida albicans ATCC 90028 after 24 hrs by microdilution susceptibility assay; format: functional; conditions: ATCC 90028, 24 h; in short: as §1
[10] = test system: Nakaseomyces glabratus; test: Antifungal activity against Candida glabrata Anadolu University clinical isolate after 24 hrs by microdilution susceptibility assay; format: functional; in short: as §1

Row | SMILES | IC50 [1] [mM] | IC50 [2] [mM] | MIC [3] [µg/mL] | MIC [4] [µg/mL] | MIC [5] [µg/mL] | MIC [6] [µg/mL] | MIC [7] [µg/mL] | MIC [8] [µg/mL] | MIC [9] [µg/mL] | MIC [10] [µg/mL]
1 | Cn1nnnc1SCC(=O)N/N=C/c1ccccc1Cl | > 10 | 6.32 | > 8000 | > 8000 | > 8000 | > 8000 | > 8000 | > 8000 | > 8000 | > 8000
2 | Cn1nnnc1SCC(=O)N/N=C/c1cccc(Cl)c1 | 7.5 | 7.5 | > 8000 | > 8000 | > 8000 | > 8000 | > 8000 | > 8000 | > 8000 | > 8000
3 | Cn1nnnc1SCC(=O)N/N=C/c1ccc(Cl)cc1Cl | 2.14 | 0.5 | > 8000 | > 8000 | > 8000 | > 8000 | > 8000 | > 8000 | > 8000 | > 8000
4 | Cn1nnnc1SCC(=O)N/N=C/c1cccc(F)c1 | 6.32 | 6.32 | > 8000 | > 8000 | > 8000 | > 8000 | > 8000 | > 8000 | > 8000 | > 8000
5 | COc1ccccc1/C=N/NC(=O)CSc1nnnn1C | 3.16 | 7 | > 8000 | > 8000 | > 8000 | > 8000 | > 8000 | > 8000 | > 8000 | > 8000
6 | Cn1nnnc1SCC(=O)N/N=C/c1ccc(Br)cc1 | 10 | > 10 | > 8000 | > 8000 | > 8000 | > 8000 | > 8000 | > 8000 | > 8000 | > 8000
7 | CC(C)c1ccc(/C=N/NC(=O)CSc2nnnn2C)cc1 | 1.2 | 0.4 | > 8000 | > 8000 | > 8000 | > 8000 | > 8000 | > 8000 | > 8000 | > 8000
8 | Cn1nnnc1SCC(=O)N/N=C/c1cccc(O)c1 | 3.16 | 4.5 | > 8000 | > 8000 | > 8000 | > 8000 | > 8000 | > 8000 | > 8000 | > 8000
9 | Cn1nnnc1SCC(=O)N/N=C/c1cccc([N+](=O)[O-])c1 | 2 | > 10 | > 8000 | > 8000 | > 8000 | > 8000 | > 8000 | > 8000 | > 8000 | > 8000
10 | Cc1cccc(/C=N/NC(=O)CSc2nnnn2C)c1 | 6.25 | 2 | > 8000 | > 8000 | > 8000 | > 8000 | > 8000 | > 8000 | > 8000 | > 8000
11 | Cn1nnnc1SCC(=O)N/N=C/c1ccc([N+](=O)[O-])cc1 | 9.3 | 0.632 | > 8000 | > 8000 | > 8000 | > 8000 | > 8000 | > 8000 | > 8000 | > 8000
12 | Cc1ccccc1/C=N/NC(=O)CSc1nnnn1C | 6.32 | > 10 | > 8000 | > 8000 | > 8000 | > 8000 | > 8000 | > 8000 | > 8000 | > 8000
13 | Cc1ccc(/C=N/NC(=O)CSc2nnnn2C)cc1 | 3.16 | 3.16 | > 8000 | > 8000 | > 8000 | > 8000 | > 8000 | > 8000 | > 8000 | > 8000
14 | C/C(=N\NC(=O)CSc1nnnn1C)c1ccc(Cl)cc1 | 0.1 | 6 | > 8000 | > 8000 | > 8000 | > 8000 | > 8000 | > 8000 | > 8000 | > 8000
15 | C/C(=N\NC(=O)CSc1nnnn1C)c1cccc(Cl)c1 | 3.4 | > 10 | > 8000 | > 8000 | > 8000 | > 8000 | > 8000 | > 8000 | > 8000 | > 8000
16 | Cn1nnnc1SCC(=O)N/N=C/c1ccc(C(F)(F)F)cc1 | > 10 | 6.32 | > 8000 | > 8000 | > 8000 | > 8000 | > 8000 | > 8000 | > 8000 | > 8000
17 | C/C(=N\NC(=O)CSc1nnnn1C)c1ccc(Cl)cc1Cl | 1 | 0.8 | > 8000 | > 8000 | > 8000 | > 8000 | > 8000 | > 8000 | > 8000 | > 8000
18 | C/C(=N\NC(=O)CSc1nnnn1C)c1cc(Cl)ccc1Cl | 1 | 1.5 | > 8000 | > 8000 | > 8000 | > 8000 | > 8000 | > 8000 | > 8000 | > 8000
19 | Cn1nnnc1SCC(=O)N/N=C/c1ccc(F)cc1 | 10 | 3.16 | > 8000 | > 8000 | > 8000 | > 8000 | > 8000 | > 8000 | > 8000 | > 8000
20 | C/C(=N\NC(=O)CSc1nnnn1C)c1ccccc1Cl | 6 | 6.32 | > 8000 | > 8000 | > 8000 | > 8000 | > 8000 | > 8000 | > 8000 | > 8000
21 | Cn1nnnc1SCC(=O)N/N=C/c1cccc(Cl)c1Cl | 0.52 | 0.632 | > 8000 | > 8000 | > 8000 | > 8000 | > 8000 | > 8000 | > 8000 | > 8000
22 | Cn1nnnc1SCC(=O)N/N=C/c1c(Cl)cccc1Cl | > 10 | 1 | > 8000 | > 8000 | > 8000 | > 8000 | > 8000 | > 8000 | > 8000 | > 8000
23 | Cn1nnnc1SCC(=O)N/N=C/c1ccc(Cl)cc1 | 2.1 | 0.1 | > 8000 | > 8000 | > 8000 | > 8000 | > 8000 | > 8000 | > 8000 | > 8000
24 | COc1cccc(/C=N/NC(=O)CSc2nnnn2C)c1 | 0.6 | > 10 | > 8000 | > 8000 | > 8000 | > 8000 | > 8000 | > 8000 | > 8000 | > 8000
25 | Cn1nnnc1SCC(=O)N/N=C/c1ccccc1Br | 0.02 | 2 | > 8000 | > 8000 | > 8000 | > 8000 | > 8000 | > 8000 | > 8000 | > 8000
26 | CC(=O)N1CCN(c2ccc(OCC3COC(Cn4ccnc4)(c4ccc(Cl)cc4Cl)O3)cc2)CC1 (stereo not drawn) [KETOCONAZOLE] | – | – | 3 (≈ 0.00565 mM) | 15 (≈ 0.0282 mM) | 15 (≈ 0.0282 mM) | 15 (≈ 0.0282 mM) | 3 (≈ 0.00565 mM) | 3 (≈ 0.00565 mM) | 31 (≈ 0.0583 mM) | 1 (≈ 0.00188 mM)
27 | Cn1nnnc1SCC(=O)N/N=C/c1cccc(Br)c1 | 0.316 | 0.6 | > 8000 | > 8000 | > 8000 | > 8000 | > 8000 | > 8000 | > 8000 | > 8000
28 | Cn1nnnc1SCC(=O)N/N=C/c1ccccc1O | > 10 | > 10 | > 8000 | > 8000 | > 8000 | > 8000 | > 8000 | > 8000 | > 8000 | > 8000
29 | Cn1nnnc1SCC(=O)N/N=C/c1ccccc1 | 9.7 | 3.16 | > 8000 | > 8000 | > 8000 | > 8000 | > 8000 | > 8000 | > 8000 | > 8000

Reference: ChEMBL document CHEMBL2203123, “Synthesis and biological evaluation of some hydrazone derivatives as new anticandidal and anticancer agents” (Eur J Med Chem, 2012)
